# Rows were chosen to be rich in hits. Some 0.55% of all compounds tested hit in one or more screens of this group.
# OXTR potentiate – human OXTR potentiators, primary screen, fluorescence, CHO-OTR cells, Fluo-8 calcium; Oxytocin receptor (Homo sapiens), P30559; Fluo-8 calcium fluorescence, potentiator mode; 0% = oxytocin EC15, 100% = EC100; activation, % at 3 µM; hit rate 0.061% among 320,000;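 active = activation above that plate's cutoff, the mean activation of tested compounds plus 3 SD, cut at about 6.6% in these data, passing the limit was not always enough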;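 note: 100% uses oxytocin at 75 nM as the full agonist control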
#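 Material: human OTR in CHO cells. Compound: 3.0 µM, one dose. Timing: compound 6 min at room temperature before oxytocin, 100 s read. Evaluation: % activation of max/min ratio relative to oxytocin controls. Replication: single well per compound, singlicate. Signal: Fluo-8 calcium dye fluorescence.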
# zfTRPN1 agonist – zebrafish TRPN1 channel agonists, primary screen, cell-based, HEK293, calcium fluorescence. HEK293 zebrafish TRPN1-YFP, Fluo-8 calcium fluorescence; 100% = response to 87 µM carbachol. transient receptor potential cation channel N1 (TRPN1/NompC), Danio rerio. activation, % at 3 µM. AID 1424, 2008. hit rate 0.18% among 220,000;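 active = activation above its plate's cutoff, the mean activation of test wells on that plate plus 3 SD, cut at about 19% in these data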;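 note: 0% = DMSO alone and 100% = 87 µM carbachol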
#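 Material: zebrafish TRPN1-YFP in HEK293 cells. Doses: one dose of 3 µM, 0.3% DMSO. Incubation: dye 1 h 37 °C plus 30 min RT. Measured by: intracellular calcium fluorescence with Fluo-8.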
# V1aR counter – agonists of human V1a receptor, primary screen, counter-screen for OXTR agonist project, fluorescence, CHO-V1R cells; Fluo-8 calcium fluorescence, agonist mode; 0% DMSO, 100% 3 nM vasopressin; activation, % at 3 µM; hit rate 0.25% among 320,000; AID 2797, 2010;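 active = activation above the mean activation of all tested compounds plus 3 SD, per screening run, cut at about 20% in these data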;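 note: signal is peak over basal fluorescence ratio across a 100 second FLIPR read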
# Target sequence (P37288 whole entry, looked up): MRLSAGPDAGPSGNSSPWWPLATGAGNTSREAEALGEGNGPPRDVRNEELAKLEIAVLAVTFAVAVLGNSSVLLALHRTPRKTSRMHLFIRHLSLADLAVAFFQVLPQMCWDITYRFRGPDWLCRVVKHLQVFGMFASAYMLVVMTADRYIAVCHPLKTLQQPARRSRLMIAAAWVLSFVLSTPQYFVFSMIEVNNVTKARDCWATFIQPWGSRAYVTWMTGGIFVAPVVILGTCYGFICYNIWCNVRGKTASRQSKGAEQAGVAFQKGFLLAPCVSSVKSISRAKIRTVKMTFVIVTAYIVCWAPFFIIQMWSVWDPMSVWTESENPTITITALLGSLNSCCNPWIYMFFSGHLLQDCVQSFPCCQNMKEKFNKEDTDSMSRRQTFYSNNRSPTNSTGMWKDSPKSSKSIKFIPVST
# TRPML3 agonist – human TRPML3 channel agonists, primary screen, cell-based, HEK293 TRPML3-YFP, Fluo-8 calcium fluorescence, 3 µM; Mucolipin-3 (Homo sapiens), Q8TDD5; 100% = the carbachol control signal; activation, % at 3 µM; hit rate 0.29% among 220,000; AID 1448, 2008;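 active = activation above its plate's cutoff, the mean activation of the plate's test wells plus 3 SD, cut at about 12% in these data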;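 note: 0% = DMSO only wells and 100% = carbachol wells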
#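 Test system – HEK293 line with stable expression of human TRPML3-YFP channel · Control set – carbachol 87 µM final as high control (100%), DMSO as low control (0%) · Signal – Fluo-8 calcium dye fluorescence, ex 470-495, em 515-575 nm · Incubation – 1-h 37 °C dye load, 5-s basal, 120-s post-compound reads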
# OXTR ag – human OXTR agonists, primary screen, fluorescence, CHO-OTR cells, Fluo-8 calcium; activation, % at 3 µM; AID 2435, 2010; Fluo-8 calcium fluorescence; normalized: DMSO 0%, oxytocin 100%; Oxytocin receptor (Homo sapiens), P30559; hit rate 0.32% among 320,000;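 active = activation above the mean of all tested compounds plus 3 SD, cutoff set per screening run, cut at about 20% in these data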;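 note: peak over basal fluorescence ratio from a 100 s FLIPR kinetic read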
# The depositor's hits bear a star; / = not tested or not shown; + = active, no number.
SMILES,OXTR potentiate,zfTRPN1 agonist,V1aR counter,TRPML3 agonist,OXTR ag
Cc1ccc(C(=O)NNC(=S)NC(=O)c2ccc(Cl)cc2)cc1,-13,143*,81*,83*,91*
CCCCNC(=O)CCn1c(=O)c2ccccc2n(Cc2ccc(Cl)cc2)c1=O,15*,1,2,1,0
CC(C)(C)C(=O)NC(=S)NNC(=O)c1sc2ccccc2c1Cl,-21,49*,112*,23*,99*
CCOC(=O)c1sc(NC(=O)CSc2n[nH]c(-c3ccncc3)n2)c(C#N)c1C,-20,9,10,2,18
CCN(CC)S(=O)(=O)c1ccc2[nH]c(=O)cc(C(=O)NCC(c3ccco3)N3CCCC3)c2c1 (centres undefined),-4,/,0,/,1
CC(=O)OCCn1c2nc(=O)[nH]c(=O)c-2nc2cc(C)c(C)cc21,/,142*,/,88*,/
CCN(CC)c1ccc(/C=C(/C#N)c2nc3ccccc3[nH]2)c(OC(C)C)c1,-13,24*,44*,15*,51*
Cc1c(NC(=O)CSc2ccccc2F)c(=O)n(-c2ccccc2)n1C,11,0,1,0,1
Cc1ccc(C2C(C(=O)c3cccs3)=C(O)C(=O)N2c2nnc(C)s2)cc1 (centres undefined),0,42*,13,22*,8
CCOC(=O)c1ccc2nc(NC(=O)C(C)C)sc2c1,-3,-1,-1,0,-1
CCc1nc2sc3c(c2c(=O)o1)CCCC3,-6,0,-1,0,-1
Cc1onc(-c2ccccc2)c1C(=O)NNC(=S)NC(=O)/C=C/c1ccccc1,-9,4,46*,2,35*
O=C(Oc1nsnc1N1CCOCC1)N(c1ccccc1)c1ccccc1,-5,1,6,1,-1
C[C@@H]1CN([C@H](C)CO)C(=O)c2cc(NC(=O)Nc3ccc(C(F)(F)F)cc3)ccc2O[C@H]1CN(C)S(=O)(=O)c1cccs1,-6,/,2,/,2
O=C(NNC(=S)NC(=O)C12CC3CC(CC(C3)C1)C2)c1ccncc1,-14,85*,71*,54*,61*
COc1ccc2c(C)cc(SCC(=O)Nc3c(C)n(C)n(-c4ccccc4)c3=O)nc2c1,-1,-1,-1,-1,-2
CN1/C(=C\C=C2/SC(=S)N(CC(=O)O)C2=O)C(C)(C)c2ccccc21,-17,41*,148*,12*,111*
O=C(NCC(c1ccco1)N1CCCCC1)c1ccc(S(=O)(=O)Nc2ccccc2)cc1 (centres undefined),-6,/,5,/,6
CN1CCN(C2=CC3=CC(=C(C#N)C#N)CCC3CC2)CC1 (centres undefined),/,617*,/,329*,/
COc1cc(/C=C2/SC(=S)N(Cc3ccccc3)C2=O)ccc1O,-5,/,36*,/,28*
CCOC(=O)c1sc(NC(=O)c2cc(-c3ccc(C)cc3)nc3ccccc23)c(C#N)c1C,6,0,0,0,2
O=C(CCC(=O)N1CCN(S(=O)(=O)c2ccccc2)CC1)c1cccs1,-2,1,0,-1,1
Cc1cccc(CC2CC(=O)N(c3ccccc3)C2=O)c1 (centres undefined),5,0,0,0,0
CCN(CC)c1ccc(C2Nc3cccc4cccc(c34)N2)c(O)c1,1,0,1,-1,32*
CC1(c2nnc(Cc3ccccc3)o2)CC(c2ccccc2Br)=NO1 (centres undefined),-16,/,0,/,-2
SMILES,OXTR potentiate,zfTRPN1 agonist,V1aR counter,TRPML3 agonist,OXTR ag
CC(Oc1ccc(Br)cc1)C(=O)Nc1ccc(S(=O)(=O)N(C)C2CCN(C)CC2)cc1 (centres undefined),-22,/,47*,/,64*
C=C[C@H](CC(C)C)N(Cc1ccccc1)S(=O)(=O)N(Cc1ccc(OC)cc1)[C@H](C=C)CC(C)C,0,/,2,/,1
CC(C)CSC1=NSC2=NC(=O)/C(=C\c3coc4ccccc4c3=O)C(=N)N12,-21,21*,43*,13*,121*
CN(C)c1ccc(/C=C(\C#N)C(=O)c2ccccc2)cc1,-24,58*,53*,38*,80*
COCCCNC(=S)N/N=C/c1ccccc1O,4,0,2,1,1
Cc1c2cc(O)c(=O)cc-2oc2cc(O)c(O)cc12,-14,1,8,3,68*
N#Cc1c(NC(=S)NC(=O)c2ccccc2)sc2c1CCN(CCc1ccccc1)C2,-15,24*,57*,14*,28*
COc1ccc(N=CC2=C(Nc3ccc(OC)cc3)c3c(C)nn(-c4ccccn4)c3CC2)cc1,-7,6,21*,6,10
CCc1ccc(O)c(N=Cc2cccc(C)c2O)c1,-8,1,-1,0,0
Cc1ccccc1C(=O)NNC(=S)NC(=O)c1ccc(Cl)cc1Cl,-14,72*,85*,57*,73*
O=C(O)/C=C/c1ccc([N+](=O)[O-])o1,-4,4,4,2,2
CCC1=C(OC(=O)N(CC)CC)N2C(=O)OC(=NCCc3c[nH]c4ccccc34)[C@]2(Cc2ccccc2)[C@H]2C1=CC[C@H]1C(=O)N(CC(=O)OC)C(=O)[C@H]12,-8,/,0,/,-2
CCN1CCN(C2=CC3=CC(=C(C#N)C#N)CCC3CC2)CC1 (centres undefined),/,395*,/,310*,/
CN1C(=O)c2cccc3c(N(C)C)ccc(c23)C1=O,-20,/,23*,/,23*
COc1ccc(NC(=O)CNC(=O)C23CC4CC(CC(C4)C2)C3)c(OC)c1,-10,/,1,/,0
Clc1ccc(Nc2ccc(NCc3ccccc3)nn2)cc1,-4,-2,6,0,-2
O=C(NC1CCCCCC1)C(=S)NCCc1ccccc1,-14,1,1,-1,-2
CCCCNC(=S)Nc1ccc([N+](=O)[O-])cc1,-16,21*,8,11,10
Cc1c(C(=O)O)sc2nc(-c3cccs3)cc(C(F)(F)F)c12,-10,/,0,/,0
CCN(Cc1nc2cc(Cl)ccc2c(=O)[nH]1)C(=O)c1cccc(NC(=O)c2cccs2)c1,-5,/,5,/,2
CC(C)CSC1=NSC2=NC(=O)/C(=C\c3ccccc3)C(=N)N12,-3,-1,-1,-1,0
Cc1ccc(N/N=C(\C#N)C(N)=S)cc1C,-33,24*,14,13*,17
CCCCCCn1c(=O)[nH]c2nc3cc(N)c(C)cc3nc2c1=O,/,42*,/,15*,/

# From PubChem BioAssay
